Measurements of several laboratories.
Compare with care: the assays were run in different laboratories. ≈ marks a conversion by molar mass, not a printed value.

COC(=O)c1cc(-c2cccc(NC(=O)Nc3ccc(F)c(F)c3)c2)on1 — MIC (Acinetobacter baumannii; microbial growth, broth dilution; BAA1605): > 64 µg/mL
CC(C)(C)C1CCC2(CC1)SCC(=O)N2NC(=O)c1[nH]c2ccc(Cl)cc2c1-c1ccccc1 (centres unmarked) — EC50 (Enterovirus B; viral replication, inhibitor; Vero, B4): > 100 µM
CC(=O)C1=C(O)C(CC(C)C)NC1=O (centres unmarked) — MIC (Proteus mirabilis; microbial growth; ATCC25933): > 200 µg/mL
COc1nc(N)nc2c1ncn2[C@@H]1O[C@H](COP(=O)(N[C@@H](C)C(=O)OCC(C)(C)C)Oc2cccc3ccccc23)[C@@H](O)[C@@]1(C)O (some centres unmarked) — EC90 (Hepatitis C virus; viral replication, inhibitor; GETYPE1A; 96 h, replicon): 0.004 µM
CCC1CCC2(CC1)SCC(=O)N2NC(=O)c1[nH]c2ccc(Cl)cc2c1-c1ccccc1 (centres unmarked) — EC50 (Enterovirus B; viral replication, inhibitor; Vero, B4): > 100 µM
COC(=O)c1cc(-c2cccc(NC(=O)Nc3ccc(Cl)cc3)c2)on1 — MIC (Acinetobacter baumannii; microbial growth, broth dilution; BAA1605): > 64 µg/mL
CO[C@H]1/C=C/O[C@@]2(C)Oc3c(C)c(O)c4c(O)c(c(/C=N/N5CCN(C)CC5)c(O)c4c3C2=O)NC(=O)/C(C)=C\C=C\[C@H](C)[C@H](O)[C@@H](C)[C@@H](O)[C@@H](C)[C@H](OC(C)=O)[C@@H]1C — MIC (Acinetobacter baumannii; microbial growth, broth dilution; ATCC19606; drug-resistant strain): 1 µg/mL (≈ 1.22 µM)
COC(=O)c1cc(-c2cccc(NC(=O)Nc3cccc(Cl)c3Cl)c2)on1 — MIC (Acinetobacter baumannii; microbial growth, broth dilution; BAA1605): > 64 µg/mL
CC1CCN(CCCN2/C(=C/c3cc[n+](C)c4ccccc34)Sc3ccccc32)CC1.[I-] — MIC (Acinetobacter baumannii; microbial growth, broth dilution; ATCC19606; drug-resistant strain): 16 µg/mL
C=C1CC[C@H](O)C/C1=C/C=C1\CCC[C@]2(C)[C@@H]([C@H](C)/C=C/[C@H](C)C(C)C)CC[C@@H]12 — EC50 (Hepatitis C virus; viral replication, inhibitor, luciferase; GETYPE2A; 5 days, replicon): 13 µM
CCC1CCC2(CC1)SC(C)C(=O)N2NC(=O)c1[nH]c2ccc(Cl)cc2c1-c1ccccc1 (centres unmarked) — EC50 (Enterovirus B; viral replication, inhibitor; Vero, B4): > 100 µM
CCCCCCNC(=S)Nc1cccc(-c2cc(C(=O)OC)no2)c1 — MIC (Acinetobacter baumannii; microbial growth, broth dilution; BAA1605): > 64 µg/mL
Cc1cc(/C=C2\Sc3ccccc3N2CCCN2CCCCC2)c2ccccc2[n+]1C.[I-] — MIC (Acinetobacter baumannii; microbial growth, broth dilution; ATCC19606; drug-resistant strain): 64 µg/mL
CC1CCCC2(C1)SC(C)C(=O)N2NC(=O)c1[nH]c2ccc(Cl)cc2c1-c1ccccc1 (centres unmarked) — EC50 (Enterovirus B; viral replication, inhibitor; Vero, B4): > 100 µM
Cc1c(NN=C(C#N)C2=NC(=O)CS2)c(=O)n(-c2ccccc2)n1C — MBC (Acinetobacter baumannii; microbial killing, broth dilution): 0.25 µg/mL (≈ 0.705 µM)
COC(=O)N[C@H](C(=O)N1CCC[C@H]1c1ncc(-c2ccc(-c3cnc([C@@H]4CCCN4C(=O)[C@@H](NC(=O)OC)C(C)C)[nH]3)cc2)[nH]1)C(C)C — EC90 (Hepatitis C virus; viral replication, inhibitor; Huh-7, GETYPE1B; replicon): > 0.001 µM
COC(=O)c1cc(-c2cccc(NC(=O)Nc3cc(OC)ccc3OC)c2)on1 — MIC (Acinetobacter baumannii; microbial growth, broth dilution; BAA1605): > 64 µg/mL
CC1CCCC2(C1)SCC(=O)N2NC(=O)c1[nH]c2ccc(Cl)cc2c1-c1ccccc1 (centres unmarked) — EC50 (Enterovirus B; viral replication, inhibitor; Vero, B4): > 100 µM
C=C1/C(=C\C=C2/CCC[C@]3(C)[C@@H]([C@H](C)CCCC(C)(C)O)CC[C@@H]23)C[C@@H](O)C[C@@H]1O — EC50 (Hepatitis C virus; viral replication, inhibitor, luciferase; BM4-5, GETYPE1B; 72 h, replicon): 3.19 µM
NC(=O)c1ncn([C@@H]2O[C@H](CO)[C@@H](O)[C@H]2O)n1 — EC50 (Enterovirus B; viral replication, inhibitor; Vero, B4): > 250 µM
CC1(C)S[C@@H]2[C@H](NC(=O)[C@H](N)c3ccccc3)C(=O)N2[C@H]1C(=O)O — MIC (Acinetobacter baumannii; microbial growth, broth dilution; ATCC19606; drug-resistant strain): 64 µg/mL (≈ 183 µM)
CC1SC2(CCC(c3ccccc3)CC2)N(NC(=O)c2[nH]c3ccc(Cl)cc3c2-c2ccccc2)C1=O (centres unmarked) — EC50 (Enterovirus B; viral replication, inhibitor; Vero, B4): > 100 µM
COC(=O)c1cc(-c2cccc(NC(=O)Nc3ccc(C)cc3)c2)on1 — MIC (Acinetobacter baumannii; microbial growth, broth dilution; BAA1605): > 64 µg/mL
C=C1CC[C@H](O)C/C1=C/C=C1\CCC[C@]2(C)[C@@H]([C@H](C)CCCC(C)C)CC[C@@H]12 — EC50 (Hepatitis C virus; viral replication, inhibitor, luciferase; GETYPE2A; 5 days, replicon): 8.45 µM
CCCC1CCC2(CC1)SC(C)C(=O)N2NC(=O)c1[nH]c2ccc(Cl)cc2c1-c1ccccc1 (centres unmarked) — EC50 (Enterovirus B; viral replication, inhibitor; Vero, B4): > 100 µM
COC(=O)c1cc(-c2cccc(NC(=S)Nc3ccc(C)cc3)c2)on1 — MIC (Acinetobacter baumannii; microbial growth, broth dilution; BAA1605): > 64 µg/mL
C=C[C@@H]1C[C@]1(NC(=O)[C@@H]1C[C@@H]2CN1C(=O)[C@H](C(C)(C)C)NC(=O)O[C@@H]1C[C@H]1CCCCCc1nc3ccc(OC)cc3nc1O2)C(=O)NS(=O)(=O)C1CC1 — IC50 (Hepatitis C virus; viral replication, inhibitor, luciferase; Huh-7, GETYPE1B; 96 h, replicon): 0.0466 µM
C[n+]1c(/C=C/c2c[nH]c3ccccc23)cc(/C=C2\Sc3ccccc3N2CCCN2CCOCC2)c2ccccc21.[I-] — MIC (Acinetobacter baumannii; microbial growth, broth dilution; ATCC19606; drug-resistant strain): > 64 µg/mL
COC(=O)c1cc(-c2cccc(NC(=O)Nc3cc(Cl)ccc3Cl)c2)on1 — MIC (Acinetobacter baumannii; microbial growth, broth dilution; BAA1605): > 64 µg/mL
